Assay outcomes from PubChem.
An excerpt weighted towards active compounds, which were near 1.9% of everything screened.
Hck Nef HTS: inhibitors of Nef-activated human Hck kinase, primary screen, biochemical, Z-Lyte FRET, 384-well, Hck-YEEI. Tyrosine-protein kinase HCK (Homo sapiens), P08631. inhibition, % at 20 µM. Recombinant Hck-YEEI plus Nef, Z-Lyte FRET kinase assay. 220,000 tested, 0.68% active;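 active = Hck-Nef kinase inhibition above about 50%, limit read from the data; inactive = inhibition below that limit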;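 also: 0% = DMSO with Hck plus Nef and 100% = Hck alone without Nef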
TbHK1 inh: Trypanosoma brucei hexokinase 1 inhibitors, primary screen, biochemical, G6PDH-coupled NADH absorbance, MLSCN library. hexokinase 1 [Trypanosoma brucei]. recombinant TbHK1, G6PDH-coupled NADH A340. inhibition, % at 10 µM. 220,000 tested, 0.11% active. AID 1430, 2008;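 active = inhibition of 50% or more in the single-dose primary screen; inactive = inhibition below 50%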
Runt-SMMHC FRET: inhibitors of RUNX1 Runt–CBFb-SMMHC binding, primary screen, biochemical, FRET, Cerulean-Runt, Venus-CBFb-SMMHC, uHTS | Runt-related transcription factor 1 (Homo sapiens) + Core-binding factor subunit beta … | Cerulean-Runt/Venus-CBFb-SMMHC FRET ratio 530/480, 1 h | inhibition, % at 20 µM | 220,000 tested, 0.74% active;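 active = mean inhibition across duplicate retests at 20 µM reaching about 50%, limit read from the data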;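 also: 0% = DMSO wells and 100% = wells with excess untagged CBFb-SMMHC; inhibitors lower the FRET ratio by blocking Runt binding to CBFb-SMMHC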
Target sequence (Q01196 whole entry, looked up): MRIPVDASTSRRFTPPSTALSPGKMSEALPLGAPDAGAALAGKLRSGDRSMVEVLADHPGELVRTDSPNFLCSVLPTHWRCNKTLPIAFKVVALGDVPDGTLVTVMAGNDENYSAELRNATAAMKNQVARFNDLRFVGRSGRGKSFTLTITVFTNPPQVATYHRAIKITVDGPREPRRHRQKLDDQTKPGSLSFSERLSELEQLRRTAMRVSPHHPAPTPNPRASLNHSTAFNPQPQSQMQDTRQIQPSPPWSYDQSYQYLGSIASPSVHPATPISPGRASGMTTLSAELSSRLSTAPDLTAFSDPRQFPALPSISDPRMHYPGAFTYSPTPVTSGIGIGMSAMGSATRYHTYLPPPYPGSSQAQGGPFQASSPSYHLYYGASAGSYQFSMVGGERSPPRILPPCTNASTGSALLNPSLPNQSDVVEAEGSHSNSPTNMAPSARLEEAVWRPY
Target sequence (Q13951 whole entry, looked up): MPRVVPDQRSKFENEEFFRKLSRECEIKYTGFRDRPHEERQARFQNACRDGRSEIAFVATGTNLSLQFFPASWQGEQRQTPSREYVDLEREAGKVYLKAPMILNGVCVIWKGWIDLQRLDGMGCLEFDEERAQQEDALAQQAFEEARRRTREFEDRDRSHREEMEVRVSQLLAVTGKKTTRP
RanGTP-Impb inh: inhibitors of RanGTP-importin-beta interaction, primary screen, biochemical, FRET, CFP-Ran, YFP-importin-beta, homogeneous; Ran GTPase (GTP-bound) - importin-beta complex; AID 2216, 2009; inhibition, % (test concentration not listed); 300,000 tested, 1.1% active; cell-free CFP-Ran/YFP-importin-beta FRET ratio;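 active = more than half of the replicate wells show a fall in the fluorescence ratio signal beyond about 16%, limit read from the data, passing the limit was not always enough; inconclusive = exactly half of the replicate wells pass the set limit; inactive = fewer than half of replicates pass the limit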;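 also: 0% = DMSO wells and 100% = Ran loaded with GDP instead of GTP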
Runt-CBFb FRET: inhibitors of RUNX1 Runt–CBFb binding, primary screen, biochemical, FRET, Cerulean-Runt, Venus-CBFb, uHTS. AID 1496, 2009. 220,000 tested, 0.46% active. inhibition, % at 20 µM. Cerulean-Runt/Venus-CBFb FRET ratio 530/480, 1 h;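 active = inhibition over about 50% at 20 µM in the single-dose screen, limit read from the data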;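 also: 0% = DMSO wells and 100% = excess unlabeled CBFb competitor control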
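Measured by: fluorescence energy transfer, 422 nm excitation, 530/480 nm emission; Assay system: Cerulean-Runt domain; Medium: Tris pH 7.5 buffer with BSA; Measure: loss of energy transfer signal; Controls: 5 µM unlabeled CBFb as full-inhibition high control; Incubation: protein complex preformed 1 h, compound exposure 1 h, room temperature, dark.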
YIC FRET counter: YIC intramolecular FRET probe signal interference, dose response, counter-screen for RanGTP-importin-beta inhibitor project, biochemical, fluorescence FRET; 1,000 tested, 40% active; IC50, µM; shares compounds with RanGTP-Impb inh; Purified YIC probe, intramolecular FRET ratio YFP/CFP;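 active = fitted half-maximal inhibitory concentration no more than tenfold above the top dose tested; inconclusive = flat fit with 30 to 70% activity, or poor fit; inactive = half-maximal concentration beyond tenfold above the top dose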
An asterisk follows results filed as active; ? = inconclusive; nt = no result shown.

SMILES	Hck Nef HTS	TbHK1 inh	Runt-SMMHC FRET	RanGTP-Impb inh	Runt-CBFb FRET	YIC FRET counter
COc1ccc(CNCc2c(O)c(Cl)cc3c(C)c(C)c(=O)oc23)c(OC)c1	nt	nt	nt	18.2*	nt	6.97*
Cc1ccc(-c2c(C)nn3c(N4CCOCC4)cc(C)nc23)cc1	nt	nt	nt	1.1	nt	nt
O=C(Nc1nc2ccc(S(=O)(=O)N3CCCCC3)cc2s1)c1cccnc1	1.1	-46.2	-7.0	22.0*	-10.7	>26
Cc1ccc(S(=O)(=O)Nc2ccc(O)c(S(=O)(=O)c3ccc(C)cc3)c2)cc1	nt	nt	nt	-0.4	nt	nt
S=C(NC1CC1)NC1CCCc2ccccc21 (stereo not drawn)	21.7	3.9	-1.3	-3.9	-2.0	nt
CN=C(Nc1cc(C)nn1CCC#N)c1ccc(F)cc1	-0.6	-0.7	-3.6	2.4	-0.8	nt
COc1ccc(CNC(=O)[C@@H](NC(=O)C2CCN(S(=O)(=O)c3ccc(C)cc3)CC2)C(C)C)cc1OC	nt	nt	nt	3.0	nt	nt
CCn1nnc2cc(C(=O)Nc3cc(OC)cc(OC)c3)ccc21	nt	nt	nt	0.2	nt	nt
CC1(C)CC(=O)C=C(Nc2ccc(S(N)(=O)=O)cc2)C1	13.7	-47.0	1.4	22.2*	0.4	>50
CC1CCCCN1C(=O)Cn1c(=O)oc2cc(S(=O)(=O)N3CCCC3)ccc21 (stereo not drawn)	nt	nt	nt	16.6*	nt	>50
COc1cccc(C(=O)Nc2cc3c(cc2C(C)=O)OCCO3)c1	-5.1	27.1	-3.9	-1.7	-11.1	nt
CC(=O)c1ccc(OCCCC(=O)N2CCN(S(=O)(=O)c3ccc(C(C)C)cc3)CC2)cc1	nt	nt	nt	1.8	nt	nt
COC(OC)c1ccnc(-c2ccc(OC(C)=O)cc2)n1	21.6	-2.3	-0.6	2.4	-1.0	nt
COc1ccc(N2CCN(C(=O)c3cc4c(=O)n(Cc5ccccc5)ccc4nc3C)CC2)cc1	nt	nt	nt	1.7	nt	nt
O=C(O)CCCC(=O)NNc1nc(-c2ccccc2)c2cc(Cl)ccc2n1	nt	nt	nt	9.9	nt	nt
CCc1ccc(C(=O)/C=C2\Sc3ccccc3NC2=O)cc1	7.2	40.2	5.8	-0.7	32.5	nt
CCc1ccc(C2C(C#N)=C(N)SC(N)=C2C#N)cc1	1.2	4.1	28.2	38.7*	12.5	>50
O=C1CCCN2N=C(SCC(=O)N3N=C(c4ccc(Br)cc4)CC3c3ccc(F)cc3)SC2=N1 (stereo not drawn)	20.9	-6.3	-2.5	20.0*	-0.2	>50
CN=C(Nc1cc(C)nn1CCC#N)c1ccccc1	1.7	-2.7	-2.8	19.4*	0.6	>50
CCCCC[n+]1cccc2c3ccccc3ccc21	21.9	-7.6	11.3	1.3	-1.7	nt
NS(=O)(=O)c1ccc(N=Nc2c[nH]c(=O)c(O)c2)cc1	17.4	-9.1	9.1	28.1*	14.8	>50
Nc1nc2nc(-c3ccc(OCc4ccccc4)cc3)cc(C(F)(F)F)n2n1	1.9	-17.7	91.8*	34.4*	79.6*	4.98*
CCOC(=O)c1c(NC(=O)CN2CCCc3ccccc32)sc(C(C)=O)c1C	1.0	-11.1	-4.0	21.1*	-1.8	>50
CCN(CC)Cc1c(CC(C)C)oc(C)c1C(=O)O	-0.1	-3.5	-4.4	21.4*	3.0	>50
COc1ccc(Cn2c(O)c(C=Nc3ccccc3C(=O)O)c3ccccc3c2=O)cc1	23.5	-4.4	3.0	5.7	2.5	nt
SMILES	Hck Nef HTS	TbHK1 inh	Runt-SMMHC FRET	RanGTP-Impb inh	Runt-CBFb FRET	YIC FRET counter
Cc1c(CC(=O)O)c(=O)oc2c(C)c3occ(-c4ccc(Br)cc4)c3cc12	nt	nt	nt	28.4*	nt	>26
Cc1ccc(N(Cc2cc(=O)[nH]c3ccccc23)C(=O)CCl)c(C)c1	nt	nt	nt	2.3	nt	nt
Cc1cc(C(=O)CSc2nnnn2-c2ccc(O)cc2)c(C)n1C	-0.4	-8.9	-6.2	?	5.4	nt
N#Cc1ccc(OCC(=O)Nc2ccc3[nH]c(=O)[nH]c3c2)cc1	nt	nt	nt	-0.1	nt	nt
COc1ccc(-c2cc(C(=O)O)nc3ccc4ccccc4c23)cc1OC	19.9	-15.0	5.8	18.2*	-0.4	>50
CN1CCc2c(sc(NC(=O)c3ccc(S(=O)(=O)N4CCOCC4)cc3)c2C(N)=O)C1	-1.1	-17.8	1.7	19.3*	0.7	46*
O=C1NC(c2cccc([N+](=O)[O-])c2)Oc2ccccc21 (stereo not drawn)	-1.3	-5.6	0.9	21.6*	1.5	>50
Oc1c(C=Nc2ccccc2)sc(=S)n1Cc1ccccc1	15.7	3.2	45.7	39.0*	11.5	43.7*
CCOc1ccc(NC(=O)CCCc2cc(-c3ccc(OCC)cc3)on2)cc1	-0.6	-2.2	-5.0	0.0	-0.2	nt
Cc1cccc2cc(C#N)c(NCc3ccccc3)nc12	38.5	-15.5	46.9	?	20.7	nt
COC(=O)c1ccc(NC(=O)C(=O)N2CCN(C(=S)Nc3ccccc3OC)CC2)cc1	5.6	29.0	2.9	19.5*	-1.0	>50
CCNC(=S)N/N=C/c1cc(C)n(-c2ccc(Cl)cc2)c1C	-2.9	-22.7	4.5	0.9	-0.3	nt
C/C(=N\NC(=O)c1c(C)nc2ccccn12)c1ccc(O)cc1O	nt	nt	nt	20.7*	nt	47.5*
CCOC(=O)CC(=O)CSc1nc2c(cc1C#N)CCC2	1.4	-15.3	14.9	16.0*	34.4	24.2*
COCCNC(=O)/C(C#N)=C/c1c(N2CCN(c3cccc(Cl)c3)CC2)nc2c(C)cccn2c1=O	nt	nt	nt	14.0	nt	nt
O=C(O)c1ccccc1-c1ccccc1C(=O)NCc1cccc(C(F)(F)F)c1	15.6	-2.0	1.3	-0.4	0.9	nt
COc1ccccc1CNC(=O)/C=C/c1ccc(S(=O)(=O)NCc2ccco2)cc1	-0.9	3.9	-2.6	4.8	-1.6	nt
CC(c1nc2ccccc2n1Cc1ccccc1)N1CCCCC1 (stereo not drawn)	nt	nt	nt	25.9*	nt	>50
Cc1ccc2cc(C#N)c(NCCNC(=O)C3CC3)nc2c1C	7.0	-5.8	102.6*	16.4*	28.7	46.9*
O=C(NC1=NCCS1)c1cc(-c2cccs2)nc2ccccc12	14.9	-25.2	-1.4	5.0	1.0	nt
CCOC(=O)c1sc(NC(=O)CSc2nc(C)cc(C)n2)c(C#N)c1C	1.2	-2.7	0.8	20.6*	-3.8	>50
Cc1cccc(S(=O)(=O)Nc2ccc(-c3ccc4nncn4n3)cc2)c1	nt	nt	nt	-5.1	nt	nt
Oc1ccccc1/C=N/Nc1cc(N2CCCC2)nc(N2CCCC2)n1	1.1	-11.2	-1.6	29.1*	-3.3	>50
Cc1nc2c(C)cccn2c(=O)c1NC(=O)c1ccc2c(c1)OCO2	nt	nt	nt	-2.0	nt	nt
